E-sel inducer: induces E-selectin expression in human endothelial cells | P16581 | HUVEC E-selectin immunofluorescence imaging; normalized: neutral wells 0, TNF-alpha wells 100 | activation, % at 7.58 µM | hit rate 0.37% among 260,000 | AID 686992;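 active means mean E-selectin-positive cell signal at least 10% of the positive control, reached in at least 60% of replicates, without over 20% cell loss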
Target sequence (P16581 whole entry, looked up): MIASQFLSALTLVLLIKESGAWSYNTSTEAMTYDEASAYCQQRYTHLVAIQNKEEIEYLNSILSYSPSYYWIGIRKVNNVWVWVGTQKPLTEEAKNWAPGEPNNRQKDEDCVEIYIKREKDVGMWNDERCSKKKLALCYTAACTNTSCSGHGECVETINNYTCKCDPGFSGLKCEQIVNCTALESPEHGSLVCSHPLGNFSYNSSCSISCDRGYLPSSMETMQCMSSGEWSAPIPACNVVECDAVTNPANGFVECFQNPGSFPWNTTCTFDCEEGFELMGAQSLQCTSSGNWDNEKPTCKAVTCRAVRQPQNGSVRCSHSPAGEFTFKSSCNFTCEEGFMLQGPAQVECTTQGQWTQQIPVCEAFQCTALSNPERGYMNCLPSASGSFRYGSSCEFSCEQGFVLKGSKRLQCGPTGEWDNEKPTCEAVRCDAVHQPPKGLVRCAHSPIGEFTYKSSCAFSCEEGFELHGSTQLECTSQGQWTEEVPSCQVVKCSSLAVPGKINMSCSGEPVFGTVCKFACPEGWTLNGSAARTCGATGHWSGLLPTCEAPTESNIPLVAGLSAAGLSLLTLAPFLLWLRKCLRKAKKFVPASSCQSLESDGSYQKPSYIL
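Assay system: HUVEC, human umbilical vein endothelial cells / Amount: 3,000 HUVEC/well / Controls: TNF-alpha positive control, DMSO neutral control / Compound dosing: single concentration / Medium: EGM-2 over gelatin coat / Evaluation: percent E-selectin-positive cells / Signal: immunofluorescence imaging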
FN deposit inh: fibronectin deposition inhibition | inhibition, % at 12.6 µM | AID 743247 | AH1F fibroblasts, Alexa488-fibronectin deposition fluorescence, overnight | hit rate 0.086% among 350,000;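 active means mean inhibition across replicates of 30% or more, regardless of how many single replicates reach that level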;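 further: positive control wells lacked labelled fibronectin entirely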
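Assay system: AH1F fibroblast monolayer, labelled fibronectin deposition. Amount: 10000 cells per well. Also added: labelled fibronectin 24 nM. Compound: single-point pinned compound. Incubation: cell attachment 1 h, compound and FN exposure overnight. Detection: fluorescence after three HBSS washes, excitation 485 nm, emission 525 nm. Read-out: inhibition of fibronectin deposition signal.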
SIRT5 inh: blocks human SIRT5 desuccinylation of peptide; Q9NXA8; Purified SirT5, succinyl-peptide AMC, trypsin-coupled fluorescence; inhibition, % at 15 µM; hit rate 1.1% among 330,000; AID 652115; in the data active means inhibition above about 15%
FGF22 binding: shifts melting point of recombinant human FGF22. Q9HCT0. recombinant FGF22 thermal shift, SYPRO orange fluorescence; percent of sucrose octasulfate shift, DMSO zero. activity (Tm shift, normalised), % at 9.99 µM. hit rate 1.5% among 340,000. AID 651658;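 active means mean Tm shift, scaled 0 neutral to 100 positive control, at about 1.3% or above, every replicate too, limit read from the data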
C2C12 statin: suppression of simvastatin myotoxicity. hit rate 0.78% among 330,000. C2C12 myotubes + simvastatin, ATP luminescence, 48 h; scaled: DMSO 0, geranylgeraniol control 100. rescue of ATP level, % at 7.49 µM;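 active means mean ATP rescue above about 67%, or every replicate alone reaching that limit, limit read from the data, passing the limit was not always enough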;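 further: myotubes were challenged with 10 µM simvastatin during compound exposure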
Ecoli rRNA inh: inhibitors of bacterial rRNA selective over humanized ribosomes | GFP signal change (wild-type ribosome), % (concentration not given with the values) | AID 720706 | hit rate 1.6% among 350,000 | E. coli WT GFP vs humanized-ribosome RFP mutants, fluorescence, 24 h; stronger effect = lower value; DMSO median 0, no signal -100;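 active means significant combined selectivity score with lowered wild-type GFP, culture density cut under 30%, mutant RFP and density less affected; inactive means any of these conditions unmet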
* marks the source's active call; other numbers are inactive results; x = not tested or not shown. Sampled rows, rich in hits. Any-hit rate of the full collection: about 4%.

SMILES	E-sel inducer	FN deposit inh	SIRT5 inh	FGF22 binding	C2C12 statin	Ecoli rRNA inh
C[C@@H]1CCCCO[C@@H](CN(C)S(=O)(=O)c2ccccc2)[C@H](C)CN([C@H](C)CO)C(=O)c2cc(NS(=O)(=O)c3ccc(Cl)cc3)ccc2O1	0	5	14	0	x	0
Cc1noc(C)c1S(=O)(=O)Nc1ccc2c(c1)C(=O)N([C@H](C)CO)C[C@H](C)[C@H](CN(C)Cc1ccc(-c3ccccc3)cc1)O2	0	x	6	0	x	-5
Cn1c(-c2ccccc2)c(C(=O)CCl)c2ccccc21	x	-1	-4	44*	x	-30
Cc1ccc(S(=O)(=O)N(C)C[C@@H]2Oc3c(NC(=O)NC(C)C)cccc3C(=O)N([C@@H](C)CO)C[C@@H]2C)cc1	0	x	-2	0	-8	-6
CC(C)(C)S(=O)(=O)c1cnc(-c2ccccn2)nc1N	0	11	-4	0	x	18
C[C@H](CO)N1C[C@H](C)[C@H](CN(C)S(=O)(=O)c2ccc(C#N)cc2)Oc2ncc(C#Cc3ccc(C(F)(F)F)cc3)cc2C1=O	0	0	27*	x	x	-2
CN(C)C(=O)c1ccc(-c2ccc([C@H]3[C@H]4CN(C(=O)C5CCCCC5)CC(=O)N4[C@H]3CO)cc2)cc1	0	x	-4	x	x	2
Fc1ccc(-c2nc3c(-c4ccc(F)cc4)cnn3cc2CCN2CCOCC2)cc1	x	-3	3	43*	-9	-11
Cc1ccc(S(=O)(=O)N(C)C[C@@H]2OCCCC[C@@H](C)Oc3ccc(NS(=O)(=O)c4ccc(Cl)cc4)cc3C(=O)N([C@H](C)CO)C[C@@H]2C)cc1	0	12	15	0	2	1
Cc1ccccc1-c1ccc2c(c1)O[C@@H](CN(C)C(=O)Nc1ccc(F)cc1)[C@@H](C)CN([C@@H](C)CO)S2(=O)=O	0	x	19*	0	-5	1
Cc1noc(NS(=O)(=O)c2ccc(NC(=O)NC(C)(C(F)(F)F)C(F)(F)F)cc2)c1C	0	-2	-4	1	4	13
C[C@H]1CN([C@@H](C)CO)C(=O)Cc2cc(NC(=O)CCCCCC(=O)Nc3ccccc3N)ccc2O[C@H]1CN(C)Cc1ccc(Oc2ccccc2)cc1	-6	x	20*	0	104*	-4
C[C@@H]1CN([C@@H](C)CO)C(=O)c2cc(NC(=O)c3ccccc3)ccc2O[C@@H](C)CCCCO[C@H]1CN(C)C(=O)NC1CCCCC1	0	-35	x	0	x	1
Cc1cccc(C)c1Nc1c(-c2ccc(N3CCOCC3)cc2)nc2ncccn12	0	0	2	0	6	-25*
C[C@H](CO)N1C[C@H](C)[C@H](CN(C)C(=O)Nc2ccc(F)cc2)Oc2ccc(NC(=O)Nc3ccc(F)cc3)cc2C1=O	0	x	24*	0	-1	-10
Cn1c(CN2CCN(C(=O)c3ccccc3Cl)CC2)nc2cc([N+](=O)[O-])ccc21	x	-10	0	44*	x	13
C[C@@H](NC(=O)C[C@@H]1CC[C@@H](NC(=O)CN2CCOCC2)[C@H](CO)O1)c1ccccc1	-1	-11	-1	0	-1	-2
C/C=C/c1ccc([C@H]2[C@@H](CO)N(C(=O)Cc3cccnc3)[C@@H]2CNC(C)=O)cc1	0	4	0	0	-6	0
Cc1ccc(CNC(=O)C2CCN(S(=O)(=O)c3ccc4c(c3)CC(C)N4C(=O)C3CC3)CC2)cc1 (configuration not stated)	x	-2	-6	0	6	-28*
NC(=O)c1cc(C(N)=O)nc(Cl)n1	0	-3	-6	0	x	12
C[C@H](CO)N1C[C@H](C)[C@H](CN(C)Cc2ccccc2)Oc2ncc(C#Cc3ccccc3)cc2C1=O	0	12	4	0	1	-1
CC(=O)Nc1cc2c(cc1Cl)-c1ccc(F)cc1C2O (configuration not stated)	0	-3	x	44*	3	5
CCOC(=O)Nc1ccc(C(=O)/C=C/c2ccccc2)cc1	x	7	-1	0	-2	-26*
CO[C@H]1CN(C)C(=O)c2ccc(NC(=O)Nc3ccc(Cl)cc3)cc2OC[C@H](C)NC[C@H]1C	0	-6	x	x	3	-2
C[C@@H]1CN([C@@H](C)CO)C(=O)c2cccc(NC(=O)c3nc4ccccc4s3)c2O[C@H]1CN(C)C(=O)NC1CCCCC1	-5	7	6	0	-10	-5
SMILES	E-sel inducer	FN deposit inh	SIRT5 inh	FGF22 binding	C2C12 statin	Ecoli rRNA inh
CCOc1ccccc1OCCOc1ccccc1CC	x	x	x	x	128*	x
CC(=O)NCCCC(=O)NN1C(=S)N(Cc2ccccc2)C(=O)C1CC(=O)Nc1cccc(C)c1 (configuration not stated)	x	x	-4	0	x	-22*
CC(C)C#Cc1cnc2c(c1)C(=O)N([C@H](C)CO)C[C@H](C)[C@@H](CN(C)C(=O)CN1CCOCC1)O2	0	8	39*	0	-1	4
COc1ccc(C(=O)/C=C/c2ccc(O)cc2)cc1	x	x	x	2.7*	1	x
Cc1cccc(-n2c(SCC(=O)N3CCCC3)nc3n[nH]c(C)c3c2=N)c1	x	1	x	x	-84	x
O=C(Nc1ccc(F)cc1)c1ccc(CSc2ccccc2)o1	x	-1	x	0	x	-52
C[C@@H]1CN([C@H](C)CO)C(=O)c2cc(NC(=O)Nc3ccccc3)ccc2O[C@@H](C)CCCCO[C@H]1CN(C)Cc1ccncc1	0	2	-6	0	x	-4
CCOC(=O)C1CCN(S(=O)(=O)c2ccc(C(C)(C)C)cc2)CC1	-1	3	10	43*	x	3
CC(C)NC(=O)Nc1ccc2c(c1)C(=O)N(C)C[C@H](C)[C@@H](CN(C)C)O2	x	0	x	x	x	0
C=CCn1c(=N)c(C(=O)NCCCOC)cc2c(=O)n3cccc(C)c3nc21	x	x	x	x	-2	x
C[C@@H]1CN([C@@H](C)CO)C(=O)c2cccc(NS(=O)(=O)c3ccc(F)cc3)c2O[C@@H]1CN(C)CC1CC1	0	11	-2	0	2	4
CC(C)C#Cc1ccc([C@@H]2[C@H](CO)N3C(=O)CN(C(=O)NC4CCCC4)C[C@@H]23)cc1	0	1	25*	0	x	-1
Cc1ccc(NC(=O)n2ccc(-c3ccc(-n4ccnc4)cc3)n2)cc1	x	0	17*	0	x	1
COCCNC(=O)C[C@@H]1C[C@@H]2c3cc(NC(=O)COC)ccc3O[C@@H]2[C@H](CO)O1	0	1	-7	x	6	2
COc1cc(NC(=O)COn2nnc3ccc(S(C)(=O)=O)cc32)cc(OC)c1	x	3	-5	43*	12	-18
CCN(C(=O)CSc1nc2cc(Cl)ccc2c(=O)n1CC(C)C)C1CCS(=O)(=O)C1 (configuration not stated)	0	1	-6	0	-7	-1
COC1=C/C(=C/c2c(N)n3nc(CC(=O)N4CCCC4)sc3nc2=O)C=CC1=O	x	7	30*	0	4	-3

Bioassay records (PubChem)
